From ChEMBL document CHEMBL4043093, “2-Oxo-3, 4-dihydropyrimido[4, 5-d]pyrimidinyl derivatives as new irreversible pan fibroblast growth factor receptor (FGFR) inhibitors” (Eur J Med Chem, 2017)

Tests used:
[1] = molecular target: Tyrosine-protein kinase receptor Tie-1 (Homo sapiens) (UniProt P35590); assay: Inhibition of wild-type human partial length TIE1 (T819 to A1138 residues) expressed in Escherichia coli BL21 assessed as residual activity at 1000 nM after 30 mins by Kinomescan method relative to control
[2] = molecular target: Ephrin type-B receptor 3 (Homo sapiens) (UniProt P54753); assay: Inhibition of wild-type human partial length EPHB3 (Q599 to T928 residues) expressed in Escherichia coli BL21 assessed as residual activity at 1000 nM after 30 mins by Kinomescan method relative to control
Ephrin type-B receptor 3 (Homo sapiens), sequence (P54753 whole entry, the tested form may be a part): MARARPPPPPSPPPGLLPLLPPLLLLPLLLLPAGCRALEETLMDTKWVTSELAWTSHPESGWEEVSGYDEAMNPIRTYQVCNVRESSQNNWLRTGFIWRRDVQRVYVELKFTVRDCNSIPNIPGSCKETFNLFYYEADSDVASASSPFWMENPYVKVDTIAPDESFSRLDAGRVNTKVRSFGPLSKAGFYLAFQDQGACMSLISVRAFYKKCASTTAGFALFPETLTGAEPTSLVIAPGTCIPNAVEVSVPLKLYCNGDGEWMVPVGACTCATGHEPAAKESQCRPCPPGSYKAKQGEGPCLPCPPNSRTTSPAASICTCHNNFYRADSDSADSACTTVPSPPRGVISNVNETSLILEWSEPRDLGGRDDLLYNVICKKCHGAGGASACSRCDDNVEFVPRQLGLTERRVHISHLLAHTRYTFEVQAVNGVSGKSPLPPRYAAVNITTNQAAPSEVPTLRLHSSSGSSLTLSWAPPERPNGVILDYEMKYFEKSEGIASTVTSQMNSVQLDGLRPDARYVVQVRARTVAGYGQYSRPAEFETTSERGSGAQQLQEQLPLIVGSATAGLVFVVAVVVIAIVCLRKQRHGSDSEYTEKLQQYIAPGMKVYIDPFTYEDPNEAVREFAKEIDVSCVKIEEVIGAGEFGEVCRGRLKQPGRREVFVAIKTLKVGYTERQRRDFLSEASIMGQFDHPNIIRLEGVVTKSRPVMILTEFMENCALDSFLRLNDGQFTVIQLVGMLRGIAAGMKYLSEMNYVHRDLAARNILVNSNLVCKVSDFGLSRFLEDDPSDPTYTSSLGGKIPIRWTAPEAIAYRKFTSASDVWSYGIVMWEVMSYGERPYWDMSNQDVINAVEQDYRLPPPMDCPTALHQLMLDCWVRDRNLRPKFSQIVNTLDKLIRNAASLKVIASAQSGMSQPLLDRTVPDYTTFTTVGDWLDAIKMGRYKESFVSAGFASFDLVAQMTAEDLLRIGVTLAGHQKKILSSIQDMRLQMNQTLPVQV

[3] = molecular target: Tyrosine-protein kinase Tec (Homo sapiens) (UniProt P42680); assay: Inhibition of wild-type human partial length TEC (L341 to D620 residues) expressed in Escherichia coli BL21 assessed as residual activity at 1000 nM after 30 mins by Kinomescan method relative to control
Tyrosine-protein kinase Tec (Homo sapiens), sequence (P42680 whole entry, the tested form may be a part): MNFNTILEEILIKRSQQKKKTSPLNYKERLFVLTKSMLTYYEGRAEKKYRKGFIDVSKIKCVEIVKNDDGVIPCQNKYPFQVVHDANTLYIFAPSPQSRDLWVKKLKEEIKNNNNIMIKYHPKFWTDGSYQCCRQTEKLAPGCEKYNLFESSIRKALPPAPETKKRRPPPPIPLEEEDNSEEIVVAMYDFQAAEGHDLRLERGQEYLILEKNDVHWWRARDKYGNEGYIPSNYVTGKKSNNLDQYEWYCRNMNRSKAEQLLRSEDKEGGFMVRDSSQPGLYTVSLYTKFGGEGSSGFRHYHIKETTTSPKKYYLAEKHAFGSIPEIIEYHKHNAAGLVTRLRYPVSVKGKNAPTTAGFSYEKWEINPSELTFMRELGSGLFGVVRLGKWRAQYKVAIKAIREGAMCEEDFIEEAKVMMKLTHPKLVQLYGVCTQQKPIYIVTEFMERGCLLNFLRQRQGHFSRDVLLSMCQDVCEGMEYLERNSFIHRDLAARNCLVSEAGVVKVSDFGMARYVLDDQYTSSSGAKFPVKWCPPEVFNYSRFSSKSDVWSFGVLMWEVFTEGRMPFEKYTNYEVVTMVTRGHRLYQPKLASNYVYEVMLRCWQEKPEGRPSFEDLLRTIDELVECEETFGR

[4] = molecular target: Serine/threonine-protein kinase Nek6 (Homo sapiens) (UniProt Q9HC98); assay: Inhibition of wild-type human full length NEK6 (M8 to T313 residues) expressed in Escherichia coli BL21 assessed as residual activity at 1000 nM after 30 mins by Kinomescan method relative to control
Serine/threonine-protein kinase Nek6 (Homo sapiens), sequence (Q9HC98 whole entry, the tested form may be a part): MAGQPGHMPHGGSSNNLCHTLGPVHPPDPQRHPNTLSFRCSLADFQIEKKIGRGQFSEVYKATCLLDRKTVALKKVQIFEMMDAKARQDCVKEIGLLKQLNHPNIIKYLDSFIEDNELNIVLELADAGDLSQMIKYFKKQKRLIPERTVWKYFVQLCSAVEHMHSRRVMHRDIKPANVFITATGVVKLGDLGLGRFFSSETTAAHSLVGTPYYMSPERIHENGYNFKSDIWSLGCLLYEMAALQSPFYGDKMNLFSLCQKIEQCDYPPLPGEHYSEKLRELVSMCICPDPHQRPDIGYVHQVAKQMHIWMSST
How it was run: (§1)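 Single-concentration screen at 1 µM across a 456-kinase KINOMEscan panel. The read-out is Percent Control for each kinase.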

[5] = molecular target: Mitogen-activated protein kinase 11 (Homo sapiens) (UniProt Q15759); assay: Inhibition of wild-type human full length p38-beta (M1 to Q364 residues) expressed in Escherichia coli BL21 assessed as residual activity at 1000 nM after 30 mins by Kinomescan method relative to control
[6] = molecular target: Myosin-IIIa (Homo sapiens) (UniProt Q8NEV4); assay: Inhibition of wild-type human partial length MYO3A (M1 to K338 residues) expressed in Escherichia coli BL21 assessed as residual activity at 1000 nM after 30 mins by Kinomescan method relative to control
[7] = molecular target: Ribosomal protein S6 kinase alpha-3 (Homo sapiens) (UniProt P51812); assay: Inhibition of wild-type human partial length N-terminal RSK3 kinase domain 1 (M1 to Q385 residues) expressed in Escherichia coli BL21 assessed as residual activity at 1000 nM after 30 mins by Kinomescan method relative to control
[8] = molecular target: 1-phosphatidylinositol 3-phosphate 5-kinase (Homo sapiens) (UniProt Q9Y2I7); assay: Inhibition of wild-type human partial length PIKFYVE (F1512 to C2098 residues) expressed in HEK293 cells assessed as residual activity at 1000 nM after 30 mins by Kinomescan method relative to control; format: cell-based
[9] = molecular target: Glycogen synthase kinase-3 alpha (Homo sapiens) (UniProt P49840); assay: Inhibition of wild-type human full length GSK3A (M1 to S483 residues) expressed in Escherichia coli BL21 assessed as residual activity at 1000 nM after 30 mins by Kinomescan method relative to control; how it was run: as §1
[10] = molecular target: Serine/threonine-protein kinase Sgk3 (Homo sapiens) (UniProt Q96BR1); assay: Inhibition of wild-type human partial length SGK3 (M119 to L496 residues) expressed in HEK293 cells assessed as residual activity at 1000 nM after 30 mins by Kinomescan method relative to control; format: cell-based
Serine/threonine-protein kinase Sgk3 (Homo sapiens), sequence (Q96BR1 whole entry, the tested form may be a part): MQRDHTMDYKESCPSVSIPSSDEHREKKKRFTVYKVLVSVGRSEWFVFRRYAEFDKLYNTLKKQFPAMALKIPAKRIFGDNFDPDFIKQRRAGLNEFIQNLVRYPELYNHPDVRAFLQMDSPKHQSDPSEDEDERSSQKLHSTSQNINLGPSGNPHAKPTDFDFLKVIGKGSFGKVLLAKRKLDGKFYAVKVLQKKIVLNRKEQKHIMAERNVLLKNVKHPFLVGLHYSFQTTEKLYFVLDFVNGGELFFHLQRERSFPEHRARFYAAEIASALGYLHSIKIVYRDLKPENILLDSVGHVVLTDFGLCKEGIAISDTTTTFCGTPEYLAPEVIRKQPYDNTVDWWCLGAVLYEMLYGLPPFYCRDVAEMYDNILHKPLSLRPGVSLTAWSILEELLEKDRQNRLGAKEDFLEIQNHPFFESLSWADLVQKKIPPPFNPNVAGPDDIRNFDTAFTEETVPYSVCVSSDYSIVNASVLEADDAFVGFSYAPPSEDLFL

[11] = molecular target: Proto-oncogene tyrosine-protein kinase Src (Homo sapiens) (UniProt P12931); assay: Inhibition of wild-type human partial length SRC (L240 to L536 residues) expressed in Escherichia coli BL21 assessed as residual activity at 1000 nM after 30 mins by Kinomescan method relative to control
Proto-oncogene tyrosine-protein kinase Src (Homo sapiens), sequence (P12931 2-536 limits assumed): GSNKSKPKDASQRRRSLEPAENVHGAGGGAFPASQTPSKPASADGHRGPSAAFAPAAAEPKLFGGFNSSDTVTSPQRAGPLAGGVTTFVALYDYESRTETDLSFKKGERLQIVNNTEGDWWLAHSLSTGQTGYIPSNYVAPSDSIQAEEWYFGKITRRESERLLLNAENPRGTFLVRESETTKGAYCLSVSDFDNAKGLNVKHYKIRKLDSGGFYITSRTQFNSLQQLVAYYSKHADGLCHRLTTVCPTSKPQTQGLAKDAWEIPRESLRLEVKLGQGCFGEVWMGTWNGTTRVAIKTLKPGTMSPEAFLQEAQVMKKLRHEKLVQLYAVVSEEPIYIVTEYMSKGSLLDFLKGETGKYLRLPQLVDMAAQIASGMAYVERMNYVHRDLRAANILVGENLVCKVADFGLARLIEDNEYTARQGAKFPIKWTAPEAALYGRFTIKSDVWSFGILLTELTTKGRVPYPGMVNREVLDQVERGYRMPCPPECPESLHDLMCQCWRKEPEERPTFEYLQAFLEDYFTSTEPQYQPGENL

[12] = molecular target: Interleukin-1 receptor-associated kinase 3 (Homo sapiens) (UniProt Q9Y616); assay: Inhibition of wild-type human partial length IRAK3 (V147 to E596 residues) expressed in Escherichia coli BL21 assessed as residual activity at 1000 nM after 30 mins by Kinomescan method relative to control
[13] = molecular target: Macrophage-stimulating protein receptor (Homo sapiens) (UniProt Q04912); assay: Inhibition of wild-type human partial length MST1R (I1057 to L1363 residues) expressed in Escherichia coli BL21 assessed as residual activity at 1000 nM after 30 mins by Kinomescan method relative to control
Macrophage-stimulating protein receptor (Homo sapiens), sequence (Q04912 25-304 limits assumed): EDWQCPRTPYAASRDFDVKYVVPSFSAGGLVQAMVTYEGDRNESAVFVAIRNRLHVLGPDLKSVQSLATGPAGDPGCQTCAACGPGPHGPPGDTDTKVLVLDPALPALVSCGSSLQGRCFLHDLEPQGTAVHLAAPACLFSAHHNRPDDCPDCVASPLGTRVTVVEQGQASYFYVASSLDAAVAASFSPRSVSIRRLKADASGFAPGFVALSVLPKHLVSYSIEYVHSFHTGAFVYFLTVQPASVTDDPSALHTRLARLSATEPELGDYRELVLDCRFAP
Macrophage-stimulating protein receptor (Homo sapiens), sequence (Q04912 310-1400 limits assumed): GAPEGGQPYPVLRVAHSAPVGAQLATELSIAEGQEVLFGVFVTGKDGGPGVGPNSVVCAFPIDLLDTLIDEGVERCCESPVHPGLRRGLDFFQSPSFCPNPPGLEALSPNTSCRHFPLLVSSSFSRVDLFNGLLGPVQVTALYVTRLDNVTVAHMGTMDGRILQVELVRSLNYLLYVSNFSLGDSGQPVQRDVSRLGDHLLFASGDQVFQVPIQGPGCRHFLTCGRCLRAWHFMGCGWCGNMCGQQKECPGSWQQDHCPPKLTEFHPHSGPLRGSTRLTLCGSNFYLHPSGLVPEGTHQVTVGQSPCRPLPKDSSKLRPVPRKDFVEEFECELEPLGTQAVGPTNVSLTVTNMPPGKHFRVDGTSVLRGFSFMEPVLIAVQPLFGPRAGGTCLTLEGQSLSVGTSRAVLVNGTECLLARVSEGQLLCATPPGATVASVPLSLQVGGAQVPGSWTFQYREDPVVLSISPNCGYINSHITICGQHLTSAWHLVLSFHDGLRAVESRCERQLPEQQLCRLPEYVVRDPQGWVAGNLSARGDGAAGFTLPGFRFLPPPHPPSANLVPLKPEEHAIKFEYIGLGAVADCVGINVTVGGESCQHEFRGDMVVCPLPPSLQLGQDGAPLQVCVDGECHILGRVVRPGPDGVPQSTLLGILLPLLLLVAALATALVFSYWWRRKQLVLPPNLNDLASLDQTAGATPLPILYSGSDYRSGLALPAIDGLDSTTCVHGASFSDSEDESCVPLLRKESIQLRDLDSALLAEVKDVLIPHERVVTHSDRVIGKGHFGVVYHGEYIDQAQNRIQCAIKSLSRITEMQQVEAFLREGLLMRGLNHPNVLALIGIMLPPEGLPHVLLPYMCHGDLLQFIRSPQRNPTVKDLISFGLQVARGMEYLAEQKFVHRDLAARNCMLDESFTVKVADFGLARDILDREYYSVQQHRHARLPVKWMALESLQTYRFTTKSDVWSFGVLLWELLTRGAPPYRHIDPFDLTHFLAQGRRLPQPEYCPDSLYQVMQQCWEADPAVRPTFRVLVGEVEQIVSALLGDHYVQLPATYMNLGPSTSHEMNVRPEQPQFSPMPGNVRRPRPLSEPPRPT

[14] = molecular target: Tyrosine-protein kinase Fgr (Homo sapiens) (UniProt P09769); assay: Inhibition of wild-type human partial length FGR (L233 to T529 residues) expressed in Escherichia coli BL21 assessed as residual activity at 1000 nM after 30 mins by Kinomescan method relative to control
Tyrosine-protein kinase Fgr (Homo sapiens), sequence (P09769 2-529 limits assumed): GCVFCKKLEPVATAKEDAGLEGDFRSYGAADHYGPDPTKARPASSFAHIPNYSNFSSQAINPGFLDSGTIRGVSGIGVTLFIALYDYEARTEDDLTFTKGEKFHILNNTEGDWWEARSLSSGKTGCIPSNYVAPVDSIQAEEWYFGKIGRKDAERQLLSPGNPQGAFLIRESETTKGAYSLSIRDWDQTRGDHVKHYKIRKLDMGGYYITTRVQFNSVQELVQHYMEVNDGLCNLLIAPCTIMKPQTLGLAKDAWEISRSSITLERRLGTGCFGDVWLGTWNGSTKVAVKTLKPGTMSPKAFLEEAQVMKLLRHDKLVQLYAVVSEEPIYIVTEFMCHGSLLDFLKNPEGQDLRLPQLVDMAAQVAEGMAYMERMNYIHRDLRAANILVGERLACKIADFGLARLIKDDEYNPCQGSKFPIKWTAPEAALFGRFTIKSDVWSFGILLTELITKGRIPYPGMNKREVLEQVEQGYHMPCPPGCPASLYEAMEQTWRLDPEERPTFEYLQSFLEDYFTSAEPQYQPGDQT

[15] = molecular target: Ephrin type-B receptor 2 (Homo sapiens) (UniProt P29323); assay: Inhibition of wild-type human partial length EPHB2 (I597 to L902 residues) expressed in Escherichia coli BL21 assessed as residual activity at 1000 nM after 30 mins by Kinomescan method relative to control
[16] = test system: Tyrosine-protein kinase ABL1 (Homo sapiens), P00519 [T315I]; assay: Inhibition of human non-phosphorylated ABL1 T315I mutant (S229 to K512 residues) expressed in HEK293 cells assessed as residual activity at 1000 nM after 30 mins by Kinomescan method relative to control; format: cell-based
How it was run: (§2)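 KINOMEscan binding panel of 456 kinases, with the test compound at a single concentration of 1 µM. Read-out is Percent Control.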

[17] = molecular target: Mitogen-activated protein kinase kinase kinase 13 (Homo sapiens) (UniProt O43283); assay: Inhibition of wild-type human full length LZK (M1 to W966 residues) expressed in HEK293 cells assessed as residual activity at 1000 nM after 30 mins by Kinomescan method relative to control; format: cell-based; how it was run: as §1
[18] = molecular target: Non-receptor tyrosine-protein kinase TNK1 (Homo sapiens) (UniProt Q13470); assay: Inhibition of wild-type human full length TNK1 (M1 to P661 residues) expressed in Escherichia coli BL21 assessed as residual activity at 1000 nM after 30 mins by Kinomescan method relative to control
[19] = molecular target: Mitogen-activated protein kinase kinase kinase 11 (Homo sapiens) (UniProt Q16584); assay: Inhibition of wild-type human partial length MLK3 (I77 to W399 residues) expressed in Escherichia coli BL21 assessed as residual activity at 1000 nM after 30 mins by Kinomescan method relative to control
[20] = molecular target: High affinity nerve growth factor receptor (Homo sapiens) (UniProt P04629); assay: Inhibition of wild-type human partial length TRKA (G475 to G790 residues) expressed in HEK293 cells assessed as residual activity at 1000 nM after 30 mins by Kinomescan method relative to control; format: cell-based
[21] = molecular target: Serine/threonine-protein kinase MRCK alpha (Homo sapiens) (UniProt Q5VT25); assay: Inhibition of wild-type human partial length MRCKA (L57 to V418 residues) expressed in Escherichia coli BL21 assessed as residual activity at 1000 nM after 30 mins by Kinomescan method relative to control
[22] = test system: Hepatocyte growth factor receptor (Homo sapiens), P08581 [M1250T]; assay: Inhibition of human partial length MET M1250T mutant (D1010 to S1367 residues) expressed in Escherichia coli BL21 assessed as residual activity at 1000 nM after 30 mins by Kinomescan method relative to control; how it was run: as §2

COc1cc(OC)c(Cl)c(N2Cc3cnc(Nc4ccc(F)cc4)nc3N(C3CCN(C(=O)/C=C/CN(C)C)CC3)C2=O)c1Cl
Activity [1]: 19%
Activity [2]: 100%
Activity [3]: 100%
Activity [4]: 100%
Activity [5]: 87%
Activity [6]: 96%
Activity [7]: 97%
Activity [8]: 95%
Activity [9]: 100%
Activity [10]: 87%
Activity [11]: 11%
Activity [12]: 100%
Activity [13]: 95%
Activity [14]: 19%
Activity [15]: 99%
Activity [16]: 100%
Activity [17]: 100%
Activity [18]: 93%
Activity [19]: 83%
Activity [20]: 38%
Activity [21]: 98%
Activity [22]: 100%
